Screening results deposited in PubChem by several laboratories.
Many of the other results were omitted from the sample, so hits are more common in it than they were.
MDM2 E3 inh: inhibitors of human Mdm2 E3 ubiquitin ligase; cell-based MDM2 ubiquitination luciferase reporter, 2 h; 0 = plate control, 100 = twice control, blank-subtracted; signal enhancement, % at 5 µM; 0.11% of 210,000 active;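 active = signal enhancement of 30% or more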;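 also: luminescence tracks abundance of the self-degrading MDM2-luciferase fusion protein; higher signal means inhibition of MDM2 E3 ligase activity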
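Test system: stable mammalian line carrying autodegrading MDM2–luciferase fusion reporter; quantity: 2000 cells in each well; times: 4 h cell settling then 2 h compound exposure, 37 °C; detection: luminescence with SteadyLite reagent, 15 min at room temperature; evaluation: percent signal gain over controls, blank-subtracted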
S1P4 antagonist: antagonists of human S1P4 receptor | S1P4-expressing cells, antagonist mode, reporter read-out | inhibition, % at 4.98 µM | 0.26% of 220,000 active | AID 1510; in the data active = inhibition above about 29%;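 also: 0% = wells stimulated with agonist and 100% = vehicle wells without agonist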
Target sequence (O95977 whole entry, looked up): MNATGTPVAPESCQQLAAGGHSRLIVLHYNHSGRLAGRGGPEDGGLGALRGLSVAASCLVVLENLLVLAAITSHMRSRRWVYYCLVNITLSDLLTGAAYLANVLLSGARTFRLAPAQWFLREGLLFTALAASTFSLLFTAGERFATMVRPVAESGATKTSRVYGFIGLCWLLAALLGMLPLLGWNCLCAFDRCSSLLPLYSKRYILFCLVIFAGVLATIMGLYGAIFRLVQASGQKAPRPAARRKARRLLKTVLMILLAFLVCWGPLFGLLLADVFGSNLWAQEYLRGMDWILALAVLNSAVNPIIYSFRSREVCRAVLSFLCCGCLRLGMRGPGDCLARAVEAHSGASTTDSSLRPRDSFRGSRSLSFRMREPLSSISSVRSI
S1P4 agonist: activates the human S1P4 receptor. 0.35% of 220,000 active. activation, % at 4.98 µM. AID 1509. S1P4-expressing cell line, agonist reporter assay; in the data active = activation above about 11%;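 also: 0% = DMSO vehicle and 100% = reference agonist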
S1P3 antagonist: S1P3 (human) receptor antagonism; Q99500; CHO S1P3 NFAT-BLA reporter, FRET fluorescence, antagonist mode; inhibition, % at 4.98 µM; 0.27% of 170,000 active; AID 485;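 active = inhibition above the plate cutoff, the mean inhibition of test wells on that plate plus 3 SD, cut at about 28% in these data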;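 also: cells challenged with S1P at its EC80 of 0.8 µM; blue over green emission ratio from cleaved BLA substrate after 4 h stimulation; 0% = S1P-stimulated wells and 100% = unstimulated DMSO-only wells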
L major viab: reduces viability of Leishmania major promastigotes; resazurin fluorescence viability; inhibition, % at 10 µM; 9% of 200,000 active; in the data active = inhibition above about 50%;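 also: promastigotes grown with compound for 44 hours at 28 °C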
L major 1uM: inhibitors of Leishmania major promastigote growth, repeat at 1 uM | shares compounds with L major viab | L. major promastigote growth, resazurin fluorescence, 48 h | inhibition, % at 1 µM | 13% of 1,100 active;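 active = inhibition above about 50% in both repeat tests, limit read from the data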
* = called active by the depositor.

How did Cc1ccc(S(=O)(=O)NC(=O)Nc2cc(C(C)(C)C)on2)cc1 do in these assays?
MDM2 E3 inh: -5; S1P4 antagonist: 5; S1P4 agonist: 6; S1P3 antagonist: -7

What do the screens show for `CCOC(=O)c1c(-c2ccccc2)csc1NC(=O)c1ccc(S(=O)(=O)N2CCOCC2)cc1`?
MDM2 E3 inh: -7; S1P4 antagonist: -5; S1P4 agonist: 0; S1P3 antagonist: 5; L major viab: 9

Results for O=c1c(Cl)nc2cc(Cl)ccc2n1CCNc1ncc(C(F)(F)F)cc1Cl ?
MDM2 E3 inh: -22; S1P4 antagonist: 2; S1P4 agonist: 0; L major viab: 101*; L major 1uM: 101*

Results for CC(O)c1nc2ccccc2n1CC(=O)N1CCN(c2ccccc2)CC1 (configuration not stated) ?
MDM2 E3 inh: -2; S1P4 antagonist: 19; S1P4 agonist: 0; S1P3 antagonist: 17; L major viab: -5

How did O=C(Cc1ccccc1)Nc1cc(C(=O)c2ccccc2)ccc1N1CCOCC1 do in these assays?
MDM2 E3 inh: -14; S1P4 antagonist: -6; S1P4 agonist: 1; L major viab: 97*; L major 1uM: -4

Results for Cc1cc(C(=O)NCc2ccc(F)cc2)n(-c2ccccc2)n1 ?
MDM2 E3 inh: -11; S1P4 antagonist: -3; S1P4 agonist: 1; S1P3 antagonist: -19

How did Fc1ccc(-c2cc(-c3nnc4n3CCCCC4)c3ccccc3n2)cc1 do in these assays?
MDM2 E3 inh: -8; S1P4 antagonist: -9; S1P4 agonist: 1; S1P3 antagonist: 3; L major viab: 52*; L major 1uM: -12

Results for CCOC(=O)c1cnc(-n2nc(C)cc2C)nc1Nc1ccc(N(C)C)cc1 ?
MDM2 E3 inh: 7; S1P4 antagonist: -11; S1P4 agonist: 0; S1P3 antagonist: 37; L major viab: 91*; L major 1uM: 10

How did CC(C)(C)NC(=O)COC(=O)/C=C/c1ccccc1[N+](=O)[O-] do in these assays?
MDM2 E3 inh: -11; S1P4 antagonist: -1; S1P4 agonist: 1; L major viab: 0

How did Cc1cc(C)c2ccc3c(C)c(C)nc3c2[nH]1 do in these assays?
MDM2 E3 inh: 4; S1P4 antagonist: 6; S1P4 agonist: 1; S1P3 antagonist: 8; L major viab: 56*; L major 1uM: 40

Results for COc1cccc(OCC(=O)O/N=C(\N)c2ccc(OC)c(OC)c2)c1 ?
MDM2 E3 inh: -5; S1P4 antagonist: -4; S1P4 agonist: 2; S1P3 antagonist: -4; L major viab: 49

What do the screens show for `COc1ccc(OC)c(C(c2nnnn2C2CCCC2)N2CCc3ccccc3C2)c1` (configuration not stated)?
MDM2 E3 inh: -5; S1P4 antagonist: -4; S1P4 agonist: -1; S1P3 antagonist: 22; L major viab: 88*; L major 1uM: 4

Results for Nc1nc(Nc2ccccc2Br)nc(C(F)(F)F)n1 ?
MDM2 E3 inh: -8; S1P4 antagonist: -8; S1P4 agonist: 1; S1P3 antagonist: -18; L major viab: 7

What do the screens show for `O=C(NC1CCCC1)C(c1ccc(F)cc1)N(Cc1ccc(Cl)cc1)C(=O)CCl` (configuration not stated)?
MDM2 E3 inh: -10; S1P4 antagonist: 0; S1P4 agonist: 0; S1P3 antagonist: -1; L major viab: 99*; L major 1uM: 51*

Results for CC(=O)Nc1ccc(NC2=Nc3ccccc3N3C2=Nc2c(c(C)nn2-c2ccccc2)C3c2ccccc2)cc1 (configuration not stated) ?
MDM2 E3 inh: -19; S1P4 antagonist: 5; S1P4 agonist: -1; L major viab: 56*; L major 1uM: 5

How did O=C1OC(Nc2ccc3c(c2)OCO3)c2ccccc21 (configuration not stated) do in these assays?
MDM2 E3 inh: -10; S1P4 antagonist: -2; S1P4 agonist: 0; L major viab: 60*; L major 1uM: -7

How did c1ccc(CN2CCN(C3=Nc4cccc5cccc3c45)CC2)cc1 do in these assays?
MDM2 E3 inh: -14; S1P4 antagonist: -3; S1P4 agonist: -3; L major viab: 98*; L major 1uM: 46

How did Cc1ccc(NNC(=O)C(O)(c2cccc(C(F)(F)F)c2)c2cccc(C(F)(F)F)c2)cc1 do in these assays?
MDM2 E3 inh: -5; S1P4 antagonist: 4; S1P4 agonist: 0; S1P3 antagonist: 9; L major viab: 70*; L major 1uM: -9

How did Cc1ccc(-n2ncc(Cl)c2C(=O)NC2CC2)cc1 do in these assays?
MDM2 E3 inh: -7; S1P4 antagonist: 8; S1P4 agonist: 0; S1P3 antagonist: 3; L major viab: -2

What do the screens show for `CC(C)N1CCN(Cc2cnc(-c3ccccc3)s2)CC1CCO` (configuration not stated)?
MDM2 E3 inh: -8; S1P4 antagonist: -10; S1P4 agonist: 3; S1P3 antagonist: -2

What do the screens show for `Nc1nnc(-c2cn(-c3ccccc3)nc2-c2ccccc2)o1`?
MDM2 E3 inh: -4; S1P4 antagonist: -10; S1P4 agonist: -1; S1P3 antagonist: 4; L major viab: 55*; L major 1uM: -16

Results for O=C(Nc1cccc(F)c1)C1CCN(C(=O)c2ccccc2Cl)CC1 ?
MDM2 E3 inh: -34; S1P4 antagonist: -10; S1P4 agonist: 1; L major viab: -1

Results for NC1=NC2=C(CCCC2)C2(CCCCC2)S1 ?
MDM2 E3 inh: -4; S1P4 antagonist: 5; S1P4 agonist: 1; S1P3 antagonist: 5; L major viab: 54*; L major 1uM: 15

Results for COc1cc(Nc2nnc(C)s2)c(Cl)cc1Cl ?
MDM2 E3 inh: -13; S1P4 antagonist: -15; S1P4 agonist: -1; L major viab: 17

What do the screens show for `N#Cc1ccc(NC(=S)Nc2ccccc2)cc1`?
MDM2 E3 inh: -12; S1P4 antagonist: -16; S1P4 agonist: 2; S1P3 antagonist: -9; L major viab: 62*; L major 1uM: 0

Results for O=C1NCN(c2ccccc2)C12CCN(c1nnnn1-c1ccccc1)CC2 ?
MDM2 E3 inh: -9; S1P4 antagonist: -2; S1P4 agonist: 1; L major viab: 81*; L major 1uM: -17

Results for CC(C)(C)C1CCC2(CC1)Nc1cccc3cccc(c13)N2 ?
MDM2 E3 inh: -18; S1P4 antagonist: -1; S1P4 agonist: 3; L major viab: 100*; L major 1uM: 64*

What do the screens show for `CCOC(=O)COc1ccc(/C=C2/SC(=Nc3ccccc3)N(Cc3cccnc3)C2=O)cc1OC`?
MDM2 E3 inh: -12; S1P4 antagonist: -18; S1P4 agonist: 0; L major viab: 60*; L major 1uM: -8

What do the screens show for `S=c1[nH]ccn1-c1cccc(Cl)c1`?
MDM2 E3 inh: -8; S1P4 antagonist: -4; S1P4 agonist: 0; S1P3 antagonist: -11; L major viab: 59*; L major 1uM: -14

What do the screens show for `Cc1nn(Cc2ccc(C(=O)Nc3ccc(Br)c4cccnc34)o2)c(C)c1Br`?
S1P4 antagonist: -9; S1P4 agonist: -2; L major viab: -1
